# ChEMBL document CHEMBL4622834, “Synthesis and antiproliferative activity of sulfonamide-based peptidomimetic calpain inhibitors” (Bioorg Med Chem, 2020)
# The source made the active and inactive calls. No cut-off for these calls is given here. Where a SMILES comes first, the peptide text is derived from it. The star is where a group is joined. Cbz = O=C(OCc1ccccc1)*
# What was measured:
# A-375 = test: Antiproliferative activity against human A375 cells assessed as inhibition of cell growth after 48 hrs by sulforhodamine B colorimetric assay; type: functional; conditions: A-375, 48 h
# Method in brief: (§1)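 Melanoma cells in DMEM with 5% FBS, 1% penicillin/streptomycin, 0.05% insulin; 5000 cells/well in U-bottom wells. After 12 h medium changed and compound added at 8 concentrations for 48 h; Taxol positive control, cells plus medium as negative control. Fixed with 10% TCA, stained with 0.4% SRB in 1% acetic acid 30 min RT, dye released with 10 mM Tris base, A490. Triplicate, ±SEM.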
# B16-F1 = test: Antiproliferative activity against mouse B16-F1 cells assessed as inhibition of cell growth after 48 hrs by sulforhodamine B colorimetric assay; type: functional; conditions: B16-F1, 48 h; method in brief: as §1
# PC-3 = test: Antiproliferative activity against human PC3 cells assessed as inhibition of cell growth after 72 hrs by MTT assay; type: functional; conditions: PC-3, 72 h
# Method in brief: (§2)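 Cells seeded at 2,000–15,000/well, exposed to drug for 72 h at 37 °C, 5% CO2; untreated wells as negative control. MTT (5 mg/mL) added for the final 2–4 h; plates spun, formazan dissolved in DMSO, A595. Percent survival vs concentration fitted by nonlinear regression for IC50. Triplicate. PC3 grown in RPMI-1640, DU145 in EMEM, each with 10% FBS; DU145 tested at 1 and 2 µM.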
# [1] = molecular target: T1, Calpain-1 catalytic subunit (Sus scrofa, UniProt P35750); test: Inhibition of mu-calpain in porcine erythrocyte using Suc-Leu-Tyr-AMC as substrate by microtiter plate assay based Dixon plot analysis
# T1 sequence (P35750 whole entry): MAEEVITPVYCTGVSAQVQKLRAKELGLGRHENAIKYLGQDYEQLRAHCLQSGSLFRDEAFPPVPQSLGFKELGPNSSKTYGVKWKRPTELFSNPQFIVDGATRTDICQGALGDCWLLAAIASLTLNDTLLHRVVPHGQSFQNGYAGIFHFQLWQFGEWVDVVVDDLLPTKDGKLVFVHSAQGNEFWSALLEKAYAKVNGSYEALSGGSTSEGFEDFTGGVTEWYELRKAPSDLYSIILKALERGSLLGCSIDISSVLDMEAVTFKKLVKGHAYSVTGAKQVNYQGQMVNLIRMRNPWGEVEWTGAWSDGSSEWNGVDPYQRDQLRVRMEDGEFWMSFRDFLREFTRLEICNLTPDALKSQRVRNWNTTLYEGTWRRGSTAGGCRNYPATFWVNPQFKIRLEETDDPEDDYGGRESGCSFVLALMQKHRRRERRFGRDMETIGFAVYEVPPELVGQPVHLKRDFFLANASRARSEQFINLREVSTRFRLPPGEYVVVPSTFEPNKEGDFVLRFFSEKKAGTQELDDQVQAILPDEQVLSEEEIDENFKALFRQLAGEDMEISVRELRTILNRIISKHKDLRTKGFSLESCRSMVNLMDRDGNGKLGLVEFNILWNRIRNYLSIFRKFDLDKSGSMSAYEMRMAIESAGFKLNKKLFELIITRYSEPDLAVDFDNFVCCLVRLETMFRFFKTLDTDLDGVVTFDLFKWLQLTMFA
# Method in brief: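 Porcine erythrocyte µ-calpain (1 µg) in 50 mM Tris-HCl pH 7.4, 50 mM NaCl, 10 mM DTT, 1 mM EDTA, 1 mM EGTA, 5 mM CaCl2, with 0.2 mM or 1.0 mM Suc-Leu-Tyr-AMC and varying inhibitor in DMSO (2% total). Ki from Dixon plots of initial velocity (1/v vs inhibitor concentration), r above 0.95; no correction for slow binding or autolysis; mean of triplicates.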
# DU-145 [2] = test: Antiinvasive activity against human DU145 cells assessed as inhibition of cell invasion at 2 uM after 48 hrs by matrigel cell invasion assay; type: functional; conditions: DU-145, 48 h
# Method in brief: (§3)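 DU-145 cells (20,000) seeded in serum-free medium with 1% BSA in upper chamber, 37 °C for 24 h; lower chamber 10% FBS as chemoattractant. Upper medium then replaced with serum-free medium with or without compound at 1.0, 1.5 or 2.0 µM. After 48 h, non-invading cells swabbed off; invading cells fixed, stained, counted. Triplicate; expressed as percentage of untreated cells.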
# DU-145 [3] = test: Antiproliferative activity against human DU145 cells assessed as inhibition of cell growth at 1 to 2 uM after 72 hrs by MTT assay; type: functional, cell-based; method in brief: as §2
# DU-145 [4] = test: Antiinvasive activity against human DU145 cells assessed as inhibition of cell invasion after 48 hrs by matrigel cell invasion assay; type: functional, cell-based; method in brief: as §3
Compound,GI50 (A-375) [µM],GI50 (B16-F1) [µM],GI50 (PC-3) [µM],Ki [1] [µM],inhibition at 2 µM (DU-145 [2]) [%],Activity (DU-145 [3]),inhibition (DU-145 [4])
CC(C)C[C@@H](C=O)NC(=O)[C@@H](NS(=O)(=O)c1ccc(/C=C/c2ccccc2)cc1)C(C)C,9.4,10.3,23,0.014,–,–,–
CC(C)C[C@@H](C=O)NC(=O)[C@@H](NS(=O)(=O)c1ccc(/N=N/c2ccccc2)cc1)C(C)C,12.9,13.7,27.3,0.018,–,–,–
CC(C)[C@H](NC(=O)OCc1ccccc1)C(=O)N[C@H](C=O)Cc1ccccc1 (Cbz-Val-Phe-aldehyde),–,–,–,0.01,–,–,–
CC(=O)O[C@H]1C(=O)[C@@]2(C)[C@H]([C@H](OC(=O)c3ccccc3)[C@]3(O)C[C@H](OC(=O)[C@H](O)[C@@H](NC(=O)c4ccccc4)c4ccccc4)C(C)=C1C3(C)C)[C@]1(OC(C)=O)CO[C@@H]1C[C@@H]2O [PACLITAXEL],0.01,0.02,0.03,–,–,–,–
CC(C)C[C@@H](C=O)NC(=O)[C@@H]1CCCN1S(=O)(=O)c1ccc(/N=N/c2ccccc2)cc1,4.1,13.6,5.6,0.273,–,–,–
CC(C)C[C@H](NC(=O)[C@@H](NS(=O)(=O)c1ccc(/C=C/c2ccccc2)cc1)C(C)C)C(=O)C(N)=O,16,17.2,6.02,0.009,–,–,–
CC(C)C[C@H](NC(=O)[C@@H](NS(=O)(=O)c1ccc(/N=N/c2ccccc2)cc1)C(C)C)C(=O)C(N)=O,22.2,18.7,24.1,0.016,80,inactive,Dose-dependent effect
